Measurements from ChEMBL document CHEMBL1128251, “Antimalarial activity of new dihydroartemisinin derivatives. 6. alpha-Alkylbenzylic ethers” (J Med Chem, 1995).
Values after ≈ are worked out from the molar mass of the structure shown.

How the values were obtained:
Plasmodium falciparum [1] = experiment: In vitro antimalarial activity against Plasmodium falciparum D6 (Sierra Leone I); assay type: functional, organism-based
Method in brief: (§1)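 Clones D-6 and W-2 tested in parallel. Compounds dissolved in DMSO, diluted 400-fold in RPMI 1640 with 25 mM Hepes, 32 mM NaHCO3 and 10% human plasma, then serially diluted 2-fold over 11 concentrations. Parasites preexposed 48 h at 37 °C under 5% O2/5% CO2/90% N2, then [3H]hypoxanthine added for 18 h; DNA harvested, uptake counted by scintillation. IC50 from logistic dose-response model; arithmetic mean of ≥3 runs.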

Plasmodium falciparum [2] = experiment: In vitro antimalarial activity against Plasmodium falciparum W2 Indochina; assay type: functional, organism-based; method in brief: as §1

| SMILES | IC50 (Plasmodium falciparum [1]) [ng/mL] | IC50 (Plasmodium falciparum [2]) [ng/mL] |
| --- | --- | --- |
| COC(=O)c1ccc([C@@H](C)O[C@H]2O[C@@H]3O[C@@]4(C)CC[C@H]5[C@H](C)CCC([C@H]2C)[C@@]35OO4)cc1 (some centres undefined) | 0.921 (≈ 2.06 nM) | 0.337 (≈ 0.754 nM) |
| CCOC(=O)C[C@@H](O[C@H]1O[C@@H]2O[C@@]3(C)CC[C@H]4[C@H](C)CCC([C@H]1C)[C@@]24OO3)c1ccccc1 (some centres undefined) | 0.496 (≈ 1.08 nM) | 0.213 (≈ 0.463 nM) |
| CCC[C@H](Cc1ccccc1)O[C@H]1O[C@@H]2O[C@@]3(C)CC[C@H]4[C@H](C)CCC([C@H]1C)[C@@]24OO3 (some centres undefined) | 3.05 (≈ 7.08 nM) | 1.92 (≈ 4.45 nM) |
| CCOC(=O)C[C@H](O[C@H]1O[C@@H]2O[C@@]3(C)CC[C@H]4[C@H](C)CCC([C@H]1C)[C@@]24OO3)c1ccc([N+](=O)[O-])cc1 (some centres undefined) | 0.246 (≈ 0.487 nM) | 0.0487 (≈ 0.0963 nM) |
| CCOC(=O)[C@H](O[C@H]1O[C@@H]2O[C@@]3(C)CC[C@H]4[C@H](C)CCC([C@H]1C)[C@@]24OO3)c1ccccc1 (some centres undefined) | 0.287 (≈ 0.643 nM) | 0.0938 (≈ 0.21 nM) |
| C[C@@H]1CCC2[C@@H](C)[C@@H](O[C@H](CC(=O)O)c3ccc([N+](=O)[O-])cc3)O[C@@H]3O[C@@]4(C)CC[C@@H]1[C@@]23OO4 (some centres undefined) | 2.87 (≈ 6.01 nM) | 1.35 (≈ 2.82 nM) |
| CCOC(=O)C[C@@H](O[C@H]1O[C@@H]2O[C@@]3(C)CC[C@H]4[C@H](C)CCC([C@H]1C)[C@@]24OO3)c1ccc([N+](=O)[O-])cc1 (some centres undefined) | 0.563 (≈ 1.11 nM) | 0.23 (≈ 0.454 nM) |
| C[C@@H]1CC[C@H]2[C@@H](C)C(=O)O[C@@H]3O[C@@]4(C)CC[C@@H]1[C@]32OO4 [ARTEMISININ] | 2.3 (≈ 8.15 nM) | 1.01 (≈ 3.6 nM) |
| CCOC(=O)C[C@H](O[C@H]1O[C@@H]2O[C@@]3(C)CC[C@H]4[C@H](C)CCC([C@H]1C)[C@@]24OO3)c1ccccc1 (some centres undefined) | 0.459 (≈ 0.997 nM) | 0.144 (≈ 0.312 nM) |
| C[C@H](O[C@H]1O[C@@H]2O[C@@]3(C)CC[C@H]4[C@H](C)CCC([C@H]1C)[C@@]24OO3)c1ccc(C(=O)O)cc1 (some centres undefined) | 2.94 (≈ 6.79 nM) | 1.23 (≈ 2.85 nM) |
| CO[C@H]1O[C@@H]2O[C@@]3(C)CC[C@H]4[C@H](C)CC[C@@H]([C@H]1C)[C@@]24OO3 [ARTEMETHER] | 0.869 (≈ 2.91 nM) | 0.301 (≈ 1.01 nM) |
| C[C@@H]1[C@H](OCc2ccc(C(=O)O)cc2)O[C@@H]2O[C@@]3(C)CC[C@@H]4[C@@H](C)CC[C@@H]1[C@]24OO3 [ARTELINIC ACID] | 4.87 (≈ 11.6 nM) | 2.08 (≈ 4.97 nM) |
| CCC[C@@H](Cc1ccccc1)O[C@H]1O[C@@H]2O[C@@]3(C)CC[C@H]4[C@H](C)CCC([C@H]1C)[C@@]24OO3 (some centres undefined) | 0.972 (≈ 2.26 nM) | 0.697 (≈ 1.62 nM) |
| C[C@@H]1CCC2[C@@H](C)[C@@H](O[C@H](C)c3ccc(C(=O)O)cc3)O[C@@H]3O[C@@]4(C)CC[C@@H]1[C@@]23OO4 (some centres undefined) | 5.77 (≈ 13.3 nM) | 2.54 (≈ 5.86 nM) |
| COC(=O)c1ccc([C@H](C)O[C@H]2O[C@@H]3O[C@@]4(C)CC[C@H]5[C@H](C)CCC([C@H]2C)[C@@]35OO4)cc1 (some centres undefined) | 0.692 (≈ 1.55 nM) | 0.335 (≈ 0.751 nM) |
| C[C@@H]1CCC2[C@@H](C)[C@@H](O[C@H](C)c3ccc(C(F)(F)F)cc3)O[C@@H]3O[C@@]4(C)CC[C@@H]1[C@@]23OO4 (some centres undefined) | 1.46 (≈ 3.19 nM) | 1.15 (≈ 2.51 nM) |
| CCOC(=O)[C@@H](O[C@H]1O[C@@H]2O[C@@]3(C)CC[C@H]4[C@H](C)CCC([C@H]1C)[C@@]24OO3)c1ccccc1 (some centres undefined) | 0.509 (≈ 1.14 nM) | 0.227 (≈ 0.507 nM) |
